Test results from ChEMBL document CHEMBL1152414, “Synthesis, antimalarial activity and cytotoxicity of substituted 3,6-diphenyl-[1,2,4,5]tetraoxanes” (Bioorg Med Chem, 2009).
pIC50: −log10 of the molar value.

Key:
[1] = Selectivity index, ratio of IC50 for african green monkey (Cercopithecus aethiops) Vero cells to IC50 for chloroquine-resistant Plasmodium falciparum W2; format: toxicity, cell-based; conditions: read-out: Ratio IC50
How it was run: (§1)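 Selectivity index is Vero cytotoxicity IC50 (Neutral Red, 48 h) divided by P. falciparum D6 or W2 IC50 (parasite LDH, 72 h).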

Vero [2] = assay: Cytotoxicity against african green monkey Vero cells upto 16.72 uM after 48 hrs by neutral red assay; format: cell-based; conditions: chlorocebus sabaeus
How it was run: (§2)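 Vero monkey kidney cells seeded at 25,000 cells/well and grown 24 h, then exposed to samples at several concentrations for 48 h. Viable cells counted by Neutral Red uptake. IC50 taken from dose-response curves; doxorubicin run as positive control.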

[3] = Selectivity index, ratio of IC50 for african green monkey (Cercopithecus aethiops) Vero cells to IC50 for chloroquine-sensitive Plasmodium falciparum D6; format: toxicity, cell-based; conditions: read-out: Ratio IC50; how it was run: as §1
Plasmodium falciparum [4] = assay: Antimalarial activity after 72 hrs against chloroquine-resistant Plasmodium falciparum W2 by Malstat LDH activity; format: functional, organism-based; conditions: W2, 72 h
How it was run: (§3)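 P. falciparum (D6 or W2) infected red cell suspension at 2% parasitemia and 2% hematocrit in RPMI 1640 with 10% human serum and amikacin, added to serially diluted samples. Incubated 72 h at 37 °C under 90% N2/5% O2/5% CO2. Parasite LDH read with Malstat reagent and NBT/PES, acetic acid stop, 650 nm. IC50 taken from dose-response curves; artemisinin and chloroquine run as controls.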

Plasmodium falciparum [5] = assay: Antimalarial activity after 72 hrs against chloroquine-sensitive Plasmodium falciparum D6 by Malstat LDH activity; format: functional, organism-based; conditions: D6, 72 h; how it was run: as §3
Vero [6] = assay: Cytotoxicity against african green monkey Vero cells upto 30 uM after 48 hrs by neutral red assay; format: cell-based; conditions: chlorocebus sabaeus; how it was run: as §2
SK-MEL = assay: Cytotoxicity human SK-MEL cells upto 30 uM after 48 hrs by neutral red assay; format: cell-based
KB = assay: Cytotoxicity human KB cells upto 30 uM after 48 hrs by neutral red assay; format: cell-based
[7] = Cytotoxicity pig LLC-PK11 cells upto 30 uM after 48 hrs by neutral red assay; format: cell-based, Sus scrofa; conditions: llc-pk11, 48 h
SK-OV-3 = assay: Cytotoxicity human SKOV3 cells upto 30 uM after 48 hrs by neutral red assay; format: cell-based; conditions: sk-ov-3, 48 h
BT-549 = assay: Cytotoxicity human BT549 cells upto 30 uM after 48 hrs by neutral red assay; format: cell-based; conditions: bt-549, 48 h

With COc1ccc(C2OOC(c3cccc(C)c3)OO2)cc1 (stereo not drawn) the selectivity ratio [1] was > 26.4, the Activity (Vero [2]) was “Non-toxic” and the selectivity ratio [3] was > 39.7. For the same compound, the pIC50 (Plasmodium falciparum [4]) was 6.21 and the pIC50 (Plasmodium falciparum [5]) was 6.38.
In the case of Cc1ccc(C2OOC(c3cccc(C)c3)OO2)cc1 (stereo not drawn), the selectivity ratio [1] was > 17, the Activity (Vero [2]) was “Non-toxic” and the selectivity ratio [3] was > 25.1. It also gave a pIC50 (Plasmodium falciparum [4]) of 5.99 and a pIC50 (Plasmodium falciparum [5]) of 6.17.
In the case of CCc1ccc(C2OOC(c3ccc(C(C)(C)C)cc3)OO2)cc1 (stereo not drawn), the selectivity ratio [1] was > 4, the Activity (Vero [2]) was “Non-toxic” and the selectivity ratio [3] was > 2.6. The pIC50 (Plasmodium falciparum [4]) was 5.44 and the pIC50 (Plasmodium falciparum [5]) was 5.26.
For CCCc1ccc(C2OOC(c3ccc(C(C)C)cc3)OO2)cc1 (stereo not drawn), the selectivity ratio [1] was > 18.3, the Activity (Vero [2]) was “Non-toxic” and the selectivity ratio [3] was > 15.4. For the same compound, the pIC50 (Plasmodium falciparum [4]) was 6.10 and the pIC50 (Plasmodium falciparum [5]) was 6.02.
With CCc1ccc(C2OOC(c3ccc(C)cc3)OO2)cc1 (stereo not drawn) the selectivity ratio [1] was > 36.7, the Activity (Vero [2]) was “Non-toxic” and the selectivity ratio [3] was > 43.6. The pIC50 (Plasmodium falciparum [4]) was 6.35 and the pIC50 (Plasmodium falciparum [5]) was 6.42.
In the case of COc1ccc(C2OOC(c3ccc(C)cc3)OO2)cc1 (stereo not drawn), the selectivity ratio [1] was > 15.4, the Activity (Vero [2]) was “Non-toxic” and the selectivity ratio [3] was > 21.6. For the same compound, the pIC50 (Plasmodium falciparum [4]) was 5.97 and the pIC50 (Plasmodium falciparum [5]) was 6.12.
In the case of CCc1ccc(C2OOC(c3ccc(CC)cc3)OO2)cc1 (stereo not drawn), the Activity (Vero [6]) was “Non-toxic”, the Activity (SK-MEL) was “Non-toxic” and the selectivity ratio [1] was > 15.9. For the same compound, the Activity (Vero [2]) was “Non-toxic”, the selectivity ratio [3] was > 15.9 and the Activity (KB) was “Non-toxic”. For the same compound, the Activity [7] was “Non-toxic”, the Activity (SK-OV-3) was “Non-toxic” and the pIC50 (Plasmodium falciparum [5]) was 6.00. For the same compound, the Activity (BT-549) was “Non-toxic”.
With Cc1cccc(C2OOC(c3ccccc3)OO2)c1 (stereo not drawn) the selectivity ratio [1] was > 39.7, the Activity (Vero [2]) was “Non-toxic” and the selectivity ratio [3] was > 36.8. The pIC50 (Plasmodium falciparum [4]) was 6.34 and the pIC50 (Plasmodium falciparum [5]) was 6.30.
In the case of Cc1ccc(C2OOC(c3ccccc3)OO2)cc1 (stereo not drawn), the selectivity ratio [1] was > 17, the Activity (Vero [2]) was “Non-toxic” and the selectivity ratio [3] was > 19.8. It also gave a pIC50 (Plasmodium falciparum [4]) of 5.97 and a pIC50 (Plasmodium falciparum [5]) of 6.03.
In the case of CCCc1ccc(C2OOC(c3ccc(CCC)cc3)OO2)cc1 (stereo not drawn), the Activity (Vero [6]) was “Non-toxic”, the Activity (SK-MEL) was “Non-toxic” and the selectivity ratio [1] was > 19. The Activity (Vero [2]) was “Non-toxic”, the selectivity ratio [3] was > 23.8 and the pIC50 (Plasmodium falciparum [4]) was 6.12. For the same compound, the Activity (KB) was “Non-toxic”, the Activity [7] was “Non-toxic” and the Activity (SK-OV-3) was “Non-toxic”. For the same compound, the pIC50 (Plasmodium falciparum [5]) was 6.21 and the Activity (BT-549) was “Non-toxic”.
In the case of CC(C)c1ccc(C2OOC(c3ccc(C(C)C)cc3)OO2)cc1 (stereo not drawn), the Activity (Vero [6]) was “Non-toxic”, the Activity (SK-MEL) was “Non-toxic” and the selectivity ratio [1] was > 14. For the same compound, the Activity (Vero [2]) was “Non-toxic”, the selectivity ratio [3] was > 21.6 and the pIC50 (Plasmodium falciparum [4]) was 5.99. The Activity (KB) was “Non-toxic”, the Activity [7] was “Non-toxic” and the Activity (SK-OV-3) was “Non-toxic”. The pIC50 (Plasmodium falciparum [5]) was 6.17 and the Activity (BT-549) was “Non-toxic”.
With Cc1ccc(C2OOC(c3ccc(C(C)(C)C)cc3)OO2)cc1 (stereo not drawn) the selectivity ratio [1] was > 19, the Activity (Vero [2]) was “Non-toxic” and the selectivity ratio [3] was > 25.1. For the same compound, the pIC50 (Plasmodium falciparum [4]) was 6.10 and the pIC50 (Plasmodium falciparum [5]) was 6.22.
For CCCc1ccc(C2OOC(c3ccc(C(C)(C)C)cc3)OO2)cc1 (stereo not drawn), the selectivity ratio [1] was > 5.3, the Activity (Vero [2]) was “Non-toxic” and the selectivity ratio [3] was > 3.4. It also gave a pIC50 (Plasmodium falciparum [4]) of 5.58 and a pIC50 (Plasmodium falciparum [5]) of 5.39.
In the case of CCCc1ccc(C2OOC(c3ccc(C)cc3)OO2)cc1 (stereo not drawn), the selectivity ratio [1] was > 14.9, the Activity (Vero [2]) was “Non-toxic” and the selectivity ratio [3] was > 7.9. The pIC50 (Plasmodium falciparum [4]) was 5.97 and the pIC50 (Plasmodium falciparum [5]) was 5.70.
In the case of CC(C)(C)c1ccc(C2OOC(c3ccc(C(C)(C)C)cc3)OO2)cc1 (stereo not drawn), the selectivity ratio [1] was > 3.4, the Activity (Vero [2]) was “Non-toxic” and the selectivity ratio [3] was > 6.1. For the same compound, the pIC50 (Plasmodium falciparum [4]) was 5.41 and the pIC50 (Plasmodium falciparum [5]) was 5.66.
In the case of COc1ccc(C2OOC(c3ccc(C(C)C)cc3)OO2)cc1 (stereo not drawn), the selectivity ratio [1] was > 2.6, the Activity (Vero [2]) was “Non-toxic” and the selectivity ratio [3] was > 1.9. The pIC50 (Plasmodium falciparum [4]) was 5.24 and the pIC50 (Plasmodium falciparum [5]) was 5.10.
With Cc1cccc(C2OOC(c3ccccc3C)OO2)c1 (stereo not drawn) the selectivity ratio [1] was > 12.9, the Activity (Vero [2]) was “Non-toxic” and the selectivity ratio [3] was > 17. The pIC50 (Plasmodium falciparum [4]) was 5.87 and the pIC50 (Plasmodium falciparum [5]) was 5.99.
For CCCc1ccc(C2OOC(c3ccc(OC)cc3)OO2)cc1 (stereo not drawn), the selectivity ratio [1] was > 22.7, the Activity (Vero [2]) was “Non-toxic” and the selectivity ratio [3] was > 15.8. For the same compound, the pIC50 (Plasmodium falciparum [4]) was 6.18 and the pIC50 (Plasmodium falciparum [5]) was 6.03.
In the case of C[C@@H]1CC[C@H]2[C@@H](C)C(=O)O[C@@H]3O[C@@]4(C)CC[C@@H]1[C@]32OO4 [ARTEMISININ], the selectivity ratio [1] was > 1400, the Activity (Vero [2]) was “Non-toxic” and the selectivity ratio [3] was > 476. The pIC50 (Plasmodium falciparum [4]) was 7.82.
For COc1ccc(C2OOC(c3ccc(C(C)(C)C)cc3)OO2)cc1 (stereo not drawn), the selectivity ratio [1] was > 22.7, the Activity (Vero [2]) was “Non-toxic” and the selectivity ratio [3] was > 26.4. For the same compound, the pIC50 (Plasmodium falciparum [4]) was 6.19 and the pIC50 (Plasmodium falciparum [5]) was 6.27.
In the case of CC(C)c1ccc(C2OOC(c3ccc(C(C)(C)C)cc3)OO2)cc1 (stereo not drawn), the selectivity ratio [1] was > 1.5, the Activity (Vero [2]) was “Non-toxic” and the selectivity ratio [3] was > 1. For the same compound, the pIC50 (Plasmodium falciparum [4]) was 5.03 and the pIC50 (Plasmodium falciparum [5]) was 4.86.
For CCCCc1ccc(C2OOC(c3ccc(CCCC)cc3)OO2)cc1 (stereo not drawn), the selectivity ratio [1] was > 2.8, the Activity (Vero [2]) was “Non-toxic” and the selectivity ratio [3] was > 3.7. It also gave a pIC50 (Plasmodium falciparum [4]) of 5.32 and a pIC50 (Plasmodium falciparum [5]) of 5.44.
In the case of Cc1ccc(C2OOC(c3ccc(C(C)C)cc3)OO2)cc1 (stereo not drawn), the selectivity ratio [1] was > 20.9, the Activity (Vero [2]) was “Non-toxic” and the selectivity ratio [3] was > 26.4. The pIC50 (Plasmodium falciparum [4]) was 6.11 and the pIC50 (Plasmodium falciparum [5]) was 6.23.
In the case of CCc1ccc(C2OOC(c3cccc(C)c3)OO2)cc1 (stereo not drawn), the selectivity ratio [1] was > 29.8, the Activity (Vero [2]) was “Non-toxic” and the selectivity ratio [3] was > 47.6. For the same compound, the pIC50 (Plasmodium falciparum [4]) was 6.25 and the pIC50 (Plasmodium falciparum [5]) was 6.46.
In the case of CCc1ccc(C2OOC(c3ccc(C(C)C)cc3)OO2)cc1 (stereo not drawn), the selectivity ratio [1] was > 26.4, the Activity (Vero [2]) was “Non-toxic” and the selectivity ratio [3] was > 34. For the same compound, the pIC50 (Plasmodium falciparum [4]) was 6.24 and the pIC50 (Plasmodium falciparum [5]) was 6.35.
In the case of CCN(CC)CCCC(C)Nc1ccnc2cc(Cl)ccc12 (stereo not drawn) [CHLOROQUINE], the Activity (Vero [2]) was “Non-toxic”.
In the case of Cc1ccc(C2OOC(c3ccccc3C)OO2)cc1 (stereo not drawn), the selectivity ratio [1] was > 7.9, the Activity (Vero [2]) was “Non-toxic” and the selectivity ratio [3] was > 5.7. The pIC50 (Plasmodium falciparum [4]) was 5.66 and the pIC50 (Plasmodium falciparum [5]) was 5.52.
In the case of Cc1ccc(C2OOC(c3ccc(C=O)cc3)OO2)cc1 (stereo not drawn), the Activity (Vero [2]) was “Non-toxic”.
